Diaphorase act: compounds boosting diaphorase resazurin reduction – biochemical, uHTS, resorufin fluorescence, counter-screen for diaphorase-coupled primary assays, primary screen. Diaphorase/resazurin coupled assay, 16 min; stronger effect = higher value; 1 = vehicle wells, 0 = NADH-free wells. activation factor at 20 µM. 190,000 tested, 0.005% active;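 active means diaphorase activity raised at least twofold by the compound at 20 µM; inactive means activation factor below 2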
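Assay system: bacterial diaphorase enzyme (C. kluyveri) / Input: enzyme 0.07 U/mL final / Medium: 50 mM HEPES pH 7.4 with 4.542 mM MgCl2, 0.005% Tween 20 / Doses: single compound dose of 20 µM, 1% DMSO final / Incubation: 16 min enzyme reaction, ambient temperature / Signal: fluorescence, excitation 544 nm and emission 590 nm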
G6PDH CS: L. mesenteroides G6PDH inhibitors, counter-screen for G6PDH-coupled screening assays, biochemical, Leuconostoc mesenteroides enzyme; inhibition, % at 5 µM; 200,000 tested, 0.12% active; glucose-6-phosphate dehydrogenase [Leuconostoc mesenteroides]; Purified L. mesenteroides G6PDH, diaphorase/resazurin coupled fluorescence, 45 min; in the data active means inhibition above about 50%
PMI act hi M6P: human PMI activators, high substrate, primary screen, biochemical, fluorescence intensity, near-saturating mannose 6-phosphate; Mannose-6-phosphate isomerase (Homo sapiens), P34949; coupled PMI enzyme assay, resazurin fluorescence, 20 min; stronger effect = higher value; 1 = untreated enzyme, 0 = substrate-free blank; activation factor at 20 µM; 190,000 tested, 0.34% active;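 active means activation factor of 2 or more at 20 µM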
Target sequence (P34949 whole entry, looked up): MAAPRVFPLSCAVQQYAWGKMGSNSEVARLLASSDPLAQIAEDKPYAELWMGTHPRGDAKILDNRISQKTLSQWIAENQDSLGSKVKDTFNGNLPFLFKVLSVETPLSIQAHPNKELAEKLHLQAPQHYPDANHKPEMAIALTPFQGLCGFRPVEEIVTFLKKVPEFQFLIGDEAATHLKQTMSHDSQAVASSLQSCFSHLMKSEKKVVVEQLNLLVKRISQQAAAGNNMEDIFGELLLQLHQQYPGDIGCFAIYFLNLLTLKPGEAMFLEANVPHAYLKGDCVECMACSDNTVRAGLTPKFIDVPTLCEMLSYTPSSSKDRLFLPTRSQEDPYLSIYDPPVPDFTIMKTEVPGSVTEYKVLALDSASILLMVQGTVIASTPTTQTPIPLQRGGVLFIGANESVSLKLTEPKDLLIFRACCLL
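Test system: human phosphomannose isomerase with PGI, G6PDH, diaphorase coupling enzymes; amount: 15 ng/mL PMI; incubation: enzyme reaction with compound 20 min at room temperature; technique: resorufin fluorescence (Ex 544/Em 590 nm) from resazurin via diaphorase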
PMI act: activators of human PMI, primary screen, biochemical, fluorescence intensity, near-Km mannose 6-phosphate | AID 1214, 2008 | 190,000 tested, 0.005% active | activation factor at 20 µM | Mannose-6-phosphate isomerase (Homo sapiens), P34949 | purified human PMI, coupled resazurin fluorescence, 20 min; stronger effect = higher value; 1 = vehicle control, 0 substrate-free wells;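 active means activation factor of 2 or more at 20 µM, relative to plate controls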
Diaphorase inh: diaphorase inhibitors and chemical oxidizers, primary screen, counter-screen for diaphorase-coupled primary assays, biochemical, uHTS, resorufin fluorescence; diaphorase resazurin-to-resorufin fluorescence, NADH, 16 min; bacterial (C. kluyveri) enzyme, not human; inhibition, % at 20 µM; 190,000 tested, 0.69% active;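 active means primary screen inhibition at 20 µM above a set limit, cut at about 50% in these data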;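 further: plate controls were DMSO with full reaction for no effect and wells lacking NADH for full effect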
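Assay system: diaphorase enzyme from Clostridium kluyveri; Input: enzyme working solution with 0.14 U/mL diaphorase; Timing: 16 min at room temperature; Technique: resorufin fluorescence, excitation 544 nm, emission 590 nm; Benchmarks: positive control minus NADH, DMSO neutral control.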
An asterisk follows results filed as active. In the library only some 1.1% were active in any assay of this set; here they are far more common.

SMILES	Diaphorase act	G6PDH CS	PMI act hi M6P	PMI act	Diaphorase inh
CCOc1ccc(N2C(=O)/C(=C\c3cccs3)C(=O)NC2=S)cc1	0.8	4.2	2.2*	1.6	22.2
O=C(Nc1cccc(Cl)c1)c1c(O)c2c(n(Cc3ccccc3)c1=O)CCCC2	1	-7.8	1	1.1	2.9
O=C1NC(=O)N(CCNc2ncc(C(F)(F)F)cc2Cl)C(=O)C1Cc1ccc(Cl)cc1 (stereo not drawn)	1	4.0	1	1.1	3.3
CCC(C)n1c(O)c(/C=N/Nc2ccccc2)c(=O)[nH]c1=S (stereo not drawn)	0.9	-0.1	2.7*	1.7	11.3
O=C1NC(=O)N(Cc2ccccc2)C(=O)/C1=C\c1ccco1	0.9	2.7	2.3*	1.6	11.6
C=CCC1C(=O)NC(=S)NC1=O	0.9	-0.4	2*	1.6	10.6
Cc1nn(Cc2ccccc2)c(Cl)c1C(=O)OCC(=O)Nc1cccc2ccccc12	0.9	-12.4	1	1	6.5
CC1(C)CN2C(c3ccc(Cl)cc3)N2C1 (stereo not drawn)	1	-5.4	1.1	1.1	2.9
O=C(O)c1ccc2c(c1)C1C(Cl)C(Sc3ccccc3[N+](=O)[O-])CC1C(c1cccc([N+](=O)[O-])c1)N2 (stereo not drawn)	0.3	8.9	1.3	1.3	66.0*
CC(C)Oc1ccc(Cc2c(O)[nH]c(=O)[nH]c2=O)cc1	0.9	15.1	1	1	9.6
C=CCN1C(=O)NC(=O)/C(=C/c2ccoc2)C1=O	1.1	8.5	2.2*	1.6	-8.1
CC1=CC(C)C(COC(N)=O)(COC(N)=O)C(C)C1 (stereo not drawn)	0.9	1.9	1	1	6.3
COC(=O)C1=C(N)Oc2cc(C)oc(=O)c2C12C(=O)Nc1ccccc12 (stereo not drawn)	1.2	8.8	1.1	1.3	-15.3
O=C(O)c1cccc2c1NC(c1cccc([N+](=O)[O-])c1)C1CC(Sc3ccccc3[N+](=O)[O-])C(Cl)C21 (stereo not drawn)	0.1	14.4	1.7	1.3	94.4*
CC(=O)c1ccc(OC(C)C)c(Cc2c(O)[nH]c(=S)[nH]c2=O)c1	1	12.7	2.1*	1.5	1.6
O=c1[nH]c(=S)n(C2CC2)c(O)c1/C=N/Nc1ccccc1	0.9	-14.1	2*	1.6	14.7
CN(C)C1(CNC(=O)c2ccc(Cl)c(S(=O)(=O)NCc3ccco3)c2)CCCCC1	1.1	5.2	1.1	1	-7.0
COC(=O)C1=CCCN(C)C1	0.9	6.0	1.1	1.2	6.4
O=[N+]([O-])c1cccc(C2N3CCCN23)c1 (stereo not drawn)	1	2.6	1	0.9	3.7
O=c1[nH]c(=S)n(C2CC2)c(O)c1/C=N/Nc1cccc2ccccc12	0.6	-22.9	1.2	1.3	41.4
O=C(CN1CCCCC1)c1ccccc1F	0.9	-3.0	2.3*	1.6	8.1
CC1=CC(=C2C(=O)NC(=S)NC2=O)C=C(C(F)(F)F)N1Cc1ccccc1	1.1	6.5	2*	1.7	-11.4
CCCCCc1nc2c(c(=O)c3ccccc3n2C)c(=O)n1C1CCCCCC1	1.1	-22.3	1	0.9	-5.4
Cn1cccc1/C=C1/C(=O)NC(=O)N(Cc2ccccc2)C1=O	0.8	-1.8	1	1.1	18.5
Cn1ncnc2c(=O)n(C)c(=O)nc1-2	0.4	72.1*	0.4	0.3	55.7*
O=C(CN1CCCCC1)c1cccc(Br)c1	0.9	-6.1	1.4	1.5	12.8
C=CCN1C(=O)NC(=O)/C(=C/c2cccn2C)C1=O	0.8	6.6	1	1	16.7
O=C(CN1CCCCC1)c1ccccc1Cl	1	1.1	2*	1.7	-1.3
COc1cc(C)c(-c2nc(CN3C[C@@H]4C[C@@H](C3)c3cccc(=O)n3C4)c(C)o2)cc1C	0.9	7.6	1	0.9	5.4

Screening data as filed in PubChem.
